Results as given in PubChem BioAssay AID623981 (Broad Institute, 2012).
Where “and” joins values, the source holds several entries; their conditions need not be identical. Identical values can stand only once. Calls of active or inactive are those of the source.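 How the source made its calls: active means compounds lowering growth signal whose fitted half-effect dose is at most twice their top tested dose; inconclusive means flat fit with moderate inhibition, or poor curve fit; inactive means the rest.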

Experiments:
[1] = single-agent growth inhibition of fluconazole-resistant C. albicans, dose response, CaCi-2 strain, dry powder, plate reader, set 3 (AID 623981); conditions: C. albicans CaCi-2 growth, Alamar Blue fluorescence, 48 h; at 3 µM (top of the series)
Summary of the method: (§1)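 system = C. albicans CaCi-2, fluconazole-resistant | quantity = inoculum A600 0.00015 | medium = MOPS-buffered RPMI 1640 plus uridine, glucose, Pen/Strep | timing = 48 h at 37 °C, humidified, plus 2 h stain | technique = Alamar Blue fluorescence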

[2] = test system: C. albicans CaCi-2 growth, Alamar Blue fluorescence, 48 h; assay: as above
Summary of the method: as §1

Compound | activity change, negative = inhibition [1] | AC50 [2]
C/C=C/[C@@H]1[C@H]2C[C@@H](C)CC[C@@H]2C(C)=C[C@H]1C(=O)c1c(O)c(-c2ccc(O)cc2)c[nH]c1=O | 47.9% (inactive) | –
CCOC(=O)N1C(=O)C2(CCCCC2)N(c2ccccc2)C1=S | – | 697 nM
CCOC(=O)N1C(=O)C2(CCCCC2)N(c2ccc(Cl)cc2)C1=S | – | 221 nM
CC1/C=C/C=C\C=C\C=C\C=C\C=C\C=C\C(O[C@H]2OC(C)C(O)C(N)C2O)CC2OC(O)(CC(O)CC(O)C(O)CCC(O)CC(O)CC(=O)OC(C)C(C)C1O)CC(O)C2C(=O)O (stereo partly drawn) | – | 92.3 nM
CCOC(=O)N1C(=O)C2(CCCCC2)N(c2cccc(C)c2)C1=S | – | 1260 nM
CCOC(=O)N1C(=O)C2(CCCCC2)N(c2ccc(C#N)cc2)C1=S | – | 307 nM
CCOC(=O)N1C(=O)C2(CCCCC2)N(c2ccc(F)cc2)C1=S | – | 150 nM
CCOC(=O)N1C(=O)C2(CCCCC2)N(c2ccc(C)cc2)C1=S | – | 2740 nM and 3070 nM
